Read-outs that look alike come from different tables or passages of the source.
Assays:
[1] = system: SLE immune-complex-driven IFN-α response in PBMCs; assay: IFN-α release from PBMCs stimulated with SLE patient sera immune complexes; format: cell-based, human
[2] = system: ssRNA driven IFN transcripts in human PBMCs; assay: ISG expression in human PBMCs stimulated with ssRNA; format: cell-based; settings: HCQ vs MHV370
Summary of the method: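 PBMCs were pre-incubated 30 min with test compound or HCQ, then stimulated with ssRNA at doses from earlier work. RNA was extracted, and ISG transcripts were quantified by qRT-PCR with the 2−ΔΔCt method against 18S rRNA, using biological replicates. Each ISG's induction was normalized to 100% to give a panel signature.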

[3] = system: immune-complex stimulated ISG panel in PBMCs; assay: Five-gene ISG panel in PBMCs stimulated with SLE immune complexes; format: cell-based, human; settings: HCQ 1 μM
Summary of the method: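 PBMCs were pre-treated 30 min with test compound, HCQ or 0.1% DMSO, then stimulated 20 h with SLE serum pre-complexed with U-937 necrotic extract. RNA was extracted and ISGs quantified by qRT-PCR with the 2−ΔΔCt method against 18S rRNA, using biological replicates. Global ISG induction was derived by normalizing each ISG's relative induction to 100%.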

[4] = system: IFN-α accelerated NZB/W F1 model; settings: cited from earlier work
SLE patients [5] = settings: cited from earlier work
SLE patients [6] = settings: BLISS trial, cited from earlier work

CCN(CCO)CCCC(C)Nc1ccnc2cc(Cl)ccc12 (stereo not drawn) [HCQ, hydroxychloroquine, reference compound]
inhibition of immune-complex-driven IFN-α responses by serum category ([1]; HCQ 1 μM (matched steady-state blood exposure of SLE patients), PBMCs): strongest inhibition of IFN-α responses elicited by dsDNA immune complexes | fold lower potency than MHV370, immune-complex-induced IFN-α ([1]; HCQ vs MHV370): approximately 1,000 fold | fold less potent antagonist of ISG expression than MHV370 [2]: 3,300 fold | expression of a five-panel ISG signature [3]: only mildly effective

N#Cc1ccc(N2C[C@H](N)C[C@H](C(F)(F)F)C2)c2cccnc12 [M5049]
efficacy in IFN-α accelerated NZB/W F1 model [4]: showed efficacy

anifrolumab: antibody drug which interferes with type I IFN signaling
herpes virus infections in treated patients (SLE patients [5]): increased | predefined endpoint in phase 3 studies (SLE patients [5]; one of two phase 3 studies): failed to reach its predefined endpoint

belimumab: antibody drug which interferes with B cell expansion
SRI (SLE responder index) response rate above placebo (SLE patients [6]; 1 mg/kg): 7% | SRI (SLE responder index) response rate above placebo (SLE patients [6]; 10 mg/kg): 14%
